Lmaj promast: inhibitors of Leishmania major promastigote growth | Leishmania major promastigotes, resazurin fluorescence viability | inhibition, % at 10 µM | 9% of 200,000 active | AID 1063;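 note: promastigotes grown with compound for 44 hours at 28 °C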
Arbovirus anti: antivirals against arbovirus infection; arbovirus infection cell-based antiviral screen; inhibition, % at 10 µM; 0.37% of 200,000 active; in the data active = inhibition above about 30%
Wee1 degr inh: blocks degradation of human Wee1 kinase | HeLa Luc-Wee1K328M stability, luciferase luminescence; 100% = proteasome inhibitor MG132 effect | P30291 | 1.2% of 220,000 active | reporter increase, % at 5 µM;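 active = activation above the mean of all tested compounds plus 3 SD, set per screening run, cut at about 8.8% in these data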;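 note: cells exposed to compound for 20 h before luminescence read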
CHOP inh: blocks CHOP induction under ER stress; inhibition, % at 10 µM; 3.8% of 220,000 active; CHO-K1 CHOP-promoter luciferase, tunicamycin-induced, 15-18 h;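 active = compounds that reduced the stress-induced luciferase reporter signal by more than about 70% of percent inhibition, limit read from the data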
PKD1 inh: inhibitors of human PKD1 kinase. Q15139. PKD1 kinase fluorescence polarization assay. inhibition, % (test concentration not listed). 0.056% of 200,000 active. AID 797
Rad51 HR inh: Rad51 (human) homologous recombination inhibition | Q06609 | hRad51 DNA strand exchange, fluorescence dequenching | inhibition, % at 10 µM | 0.085% of 200,000 active;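 active = inhibition above 40% at the single screening dose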
Target sequence (Q06609 whole entry, looked up): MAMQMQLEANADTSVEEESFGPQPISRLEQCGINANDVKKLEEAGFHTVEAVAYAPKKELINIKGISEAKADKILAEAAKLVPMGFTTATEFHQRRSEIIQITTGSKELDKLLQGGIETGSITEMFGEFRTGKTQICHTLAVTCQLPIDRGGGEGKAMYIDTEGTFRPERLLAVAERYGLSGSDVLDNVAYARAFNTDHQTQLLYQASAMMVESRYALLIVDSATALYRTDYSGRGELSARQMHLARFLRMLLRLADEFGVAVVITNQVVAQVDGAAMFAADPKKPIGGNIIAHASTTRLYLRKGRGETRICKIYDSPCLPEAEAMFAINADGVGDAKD
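material = hRad51 filaments on single-stranded DNA | reagent = Donor/quencher-labelled 47-bp dsDNA substrate | compound = 10 µM final, single point | schedule = strand-exchange reaction 15 min at room temperature | measured by = fluorescein emission 520 nm, excitation 485 nm | read-out basis = % inhibition versus plate control and blank means | benchmarks = plate controls and plate blanks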
Large screens that a line does not name were inactive. Shown are actives, neighbours in structure and some others; about 12% of the full set was active somewhere. Cut-off read from the data, not from the text of the source, unless noted: active = inhibition above about 50%; inactive = the rest.

O=S(=O)(/N=C(/c1ccccc1)N1CCCCC1)c1ccccc1	none (no result: Rad51 HR inh)
CCCOc1ccc(C(=O)C(CN2CCOCC2)c2ccccc2)cc1 (stereo not drawn)	Lmaj promast 100.4
CCOc1cc(CNCCO)cc(Br)c1OCc1ccc(Cl)cc1	Lmaj promast 100.6, CHOP inh 75.5 (no result: Rad51 HR inh)
CC(C)Cc1n[nH]c(=O)[nH]1	CHOP inh 83.2
COc1ccc(C(=O)Oc2ccc(F)cc2C(=O)/C=C/c2ccc(OC)c(OC)c2)cc1	none
CCC(CC)C(=O)N(CCc1ccc(OC)cc1)Cc1nc2ccccc2c(=O)[nH]1	Lmaj promast 100
CCNC(=S)Nc1ccc(Cl)c(C(F)(F)F)c1	Lmaj promast 76
COc1ccc(S(=O)(=O)N2C(=O)/C(=C3\SC(N)=NC3=O)c3ccccc32)cc1	none (no result: Lmaj promast, Arbovirus anti, PKD1 inh)
Cc1ccc(NC(CC(=O)c2ccccc2)c2ccc(F)cc2)cc1 (stereo not drawn)	none
Cc1ccc(C(=O)NCC(=O)OC(C)C(=O)Nc2ccc(N3CCOCC3)cc2)s1 (stereo not drawn)	none (no result: Lmaj promast, Arbovirus anti, PKD1 inh)
COc1ccc2nc(NC(=O)Cn3cnc4ccccc4c3=O)sc2c1	none (no result: Lmaj promast, Arbovirus anti, PKD1 inh)
CC(Oc1ccc(Cl)cc1Cl)C(=O)Nc1ccc(S(=O)(=O)Nc2cnc3ccccc3n2)cc1 (stereo not drawn)	none
Cc1ccc(CN2CCN(C/C(Cl)=C/c3ccccc3)CC2CCO)o1 (stereo not drawn)	Lmaj promast 78.5
CCN=C1S/C(=C\c2ccc(O)c(OCC)c2)C(=O)N1CC	none
Cc1ccc2nc(C3CCCN(C(=S)Nc4cccc(C)c4C)C3)[nH]c2c1 (stereo not drawn)	Lmaj promast 82
COc1ccc(CN2CCNC(=O)C2CC(=O)NCCc2c[nH]c3ccccc23)c(OC)c1 (stereo not drawn)	none
Cn1c(-c2ccccc2)cnc1SCC(=O)N1CCCc2ccccc21	Lmaj promast 76.7
COc1ccc(CCN(C)Cc2ccc(OCc3ccccc3)c(OC)c2)cc1OC	Lmaj promast 64
COc1ccc(S(=O)(=O)NC(C)C)cc1C(=O)N1CCOCC1	none
CC(C)C(=O)NNC(=O)c1cc2sccc2s1	none (no result: Lmaj promast, Arbovirus anti, PKD1 inh)
CCc1cc(/C(Cc2ccccn2)=N\Nc2ccccc2)c(O)cc1O	Lmaj promast 59
Fc1cccc(Cl)c1Cn1nnc(-c2ccc(N3CCOCC3)cc2)n1	none
COc1ccc(CN(C(=O)CSc2nnc(-c3ccccc3C)o2)c2ccc(F)cc2)cc1	none
Cc1cccnc1NC1(C(F)(F)F)N=C2SCCN2C1=O (stereo not drawn)	none
CCC(=O)Nc1ccc(NC(=O)CSc2nc3cc4c(cc3cc2C)CCC4)cc1	CHOP inh 94
C=CCn1c(SCC(=O)c2[nH]c(C)c(C(=O)OCC)c2C)nc2scc(-c3ccccc3)c2c1=O	CHOP inh 87.9
Cc1ccc(Nc2ncnc3ccccc23)cc1	none
Cc1ccc(/C=N/n2c(C)nc3ccccc3c2=O)s1	none
Cc1ccc(CN2CCN(Cc3cn[nH]c3-c3cccc(F)c3)CC2CCO)o1 (stereo not drawn)	none
COc1ccc(OC)c(Nc2nc(-c3sc(N)nc3C)cs2)c1	none
OC(CSc1c(Cl)cccc1Cl)CN1CCN(c2ccc(F)cc2)CC1 (stereo not drawn)	Lmaj promast 63, CHOP inh 88 (no result: Rad51 HR inh)
Cc1ccc(N2CC(=O)Nc3c(sc4nc(C)cc(C)c34)C2=O)cc1	none (no result: Lmaj promast, Arbovirus anti, PKD1 inh)
Cc1ccc(-c2cc(-c3ccccc3)no2)c(O)c1	Arbovirus anti 36
O=[N+]([O-])c1ccc(N2CCCCC2)cc1NCCOc1ccccc1	Lmaj promast 69.2
Clc1nc2ccccc2cc1/C=N/Nc1nc2ccccc2[nH]1	none (no result: Rad51 HR inh)
Cc1ccc(CN2CCN(CC(=O)NCCCN3CCN(c4ccc(F)cc4)CC3)C2=O)cc1	CHOP inh 73
CCN(CC)S(=O)(=O)c1cc(NS(=O)(=O)c2cccc(Cl)c2)ccc1C	Lmaj promast 65
COc1cc(CNCc2ccccn2)ccc1OCc1c(Cl)cccc1Cl	Lmaj promast 100
O=C(Nc1ccc(F)cc1)NC1(C(=O)NCc2ccc3c(c2)OCO3)CCCCC1	Lmaj promast 91.1
CS(=O)(=O)N1CCN(c2nnc(-c3ccccc3)c3ccccc23)CC1	none
O=C(CC(c1ccccc1)c1ccccc1O)NCc1ccccc1Cl (stereo not drawn)	Lmaj promast 51
Fc1ccc(-c2cc(C(F)(F)F)nc(NCC3CCCO3)n2)cc1 (stereo not drawn)	CHOP inh 84.2
CCCS(=O)(=O)c1nc(S(=O)(=O)c2ccc(C)cc2)c(NCCCN(C)C)s1	Lmaj promast 95
COc1ccc(NC(=O)Cn2nnc(-c3ccccc3NC(=O)c3cccs3)n2)cc1	CHOP inh 73
O=C(O)CC(=O)Nc1cc(Cl)ccc1O	none
CC1CCc2c(sc3nc(SCC(=O)NCc4ccco4)nc(N)c23)C1 (stereo not drawn)	none (no result: Rad51 HR inh)
Cc1ccc(C(=O)NC(=S)Nc2ccc(-c3cc4ccccc4oc3=O)cc2)c(C)c1	CHOP inh 95
NC(=O)NC1NC(=O)NC1=O (stereo not drawn)	none (no result: Lmaj promast, Arbovirus anti, PKD1 inh)
COCCn1nnnc1C(c1ccc(C)cc1)N1CCN(Cc2ccc3c(c2)OCO3)CC1 (stereo not drawn)	none
CC1CCCN(CCOc2ccc(Br)cc2)C1 (stereo not drawn)	Lmaj promast 51
O=c1oc2ccccc2cc1-c1cn2ccccc2n1	CHOP inh 95
O=C(COC(=O)c1ccccc1Nc1ccccc1)Nc1ccccc1	CHOP inh 78
COc1ccc(/C=C(/C(=O)c2ccc(Cl)cc2Cl)n2cncn2)cc1	none
Cc1ccc(C)c(N2CCN(C(=S)Nc3ccc4nc(N5CCOCC5)cc(C)c4c3)CC2)c1	none
CN1CCN(C(=S)Nc2ccc(S(N)(=O)=O)cc2)CC1	none
C=CCn1cc(/C=N\NC(=O)c2cc3c(ccc4ccccc43)o2)c2ccccc21	Lmaj promast 100
O=C(O)C1Cc2ccccc2CN1C(=O)CCl (stereo not drawn)	none
CC1CCN(CCCCOc2ccccc2-c2ccccc2)CC1	Lmaj promast 99.1
CCOC(=O)N1CCN(C(=O)CN(c2ccccc2)S(C)(=O)=O)CC1	none
COc1ccc2nc3cccc(OC)c3nc2c1	none
O=C(Nc1cccc(S(=O)(=O)NCc2ccco2)c1)c1cc(-c2ccc(F)cc2)nc2ccccc12	Lmaj promast 97.7, Wee1 degr inh 9.2
CCCCCCn1c(=O)[nH]c2nc3cc(N)c(C)cc3nc2c1=O	CHOP inh 101
C=CCn1c[n+](CC(=O)c2ccc(Br)s2)c2ccccc21	none
CC(C)Cc1nc2ccc(N)cc2[nH]1	none

Compound activity deposited in PubChem BioAssay by several laboratories.
